Source: PubChem BioAssay
HKDC1 inh – HKDC1 hexokinase inhibitors, primary screen, biochemical, fluorescence, uHTS; recombinant HKDC1, G6PDH/diaphorase resazurin coupled fluorescence; 0.16% of 340,000 active; Q2TB90; inhibition, % at 20 µM;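 active means inhibition above about 35% when tested at 20 µM, limit read from the data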;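 further: plate controls were DMSO wells with enzyme for no effect and DMSO wells lacking enzyme for full effect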
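Assay system – recombinant HKDC1 (HK5) hexokinase enzyme, produced in-house · Input – HKDC1 at 5 µg/mL · Reagent – glucose plus 1 mM ATP as hexokinase substrates · Timing – 90 min reaction incubation at room temperature, dark · Measured by – G6PDH/diaphorase-coupled fluorescence, 1 mM NADP, 100 µM resazurin, 525/613 nm · Benchmarks – DMSO-enzyme wells negative, buffer-substituted wells positive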
Diaphorase act – compounds boosting diaphorase resazurin reduction – biochemical, uHTS, resorufin fluorescence, counter-screen for diaphorase-coupled primary assays, primary screen | Diaphorase/resazurin coupled assay, 16 min; active compounds read high; 1 = vehicle wells, 0 = NADH-free wells | activation factor at 20 µM | 0.005% of 190,000 active;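 active means diaphorase activity raised at least twofold by the compound at 20 µM; inactive means activation factor below 2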
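Assay system: Purified diaphorase enzyme from Clostridium kluyveri | Amount: Enzyme 0.07 U/mL final | Dosing: Compound 20 µM once, DMSO 1% | Timing: 16 min reaction at room temperature | Detection: Fluorescence, excitation 544 nm and emission 590 nm | Evaluation: Higher resorufin formation from activation or reduction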
G6PDH counter – L. mesenteroides G6PDH inhibitors, counter-screen for G6PDH-coupled screening assays, biochemical, Leuconostoc mesenteroides enzyme. glucose-6-phosphate dehydrogenase [Leuconostoc mesenteroides]. Purified L. mesenteroides G6PDH, diaphorase/resazurin coupled fluorescence, 45 min. inhibition, % at 5 µM. 0.12% of 200,000 active; in the data active means inhibition above about 50%
PfGluPho inh – PfG6PD enzyme inhibitors, primary screen, biochemical, fluorescence intensity, uHTS. glucose-6-phosphate dehydrogenase-6-phosphogluconolactonase (Plasmodium falciparum 3D7). 0.78% of 350,000 active. inhibition, % at 20 µM. PfGluPho enzyme, NADPH resazurin-diaphorase fluorescence;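 active means inhibition reaching at least a set limit at 20 µM in the primary screen, cut at about 59% in these data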;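 further: 0% = DMSO wells with substrate and 100% = DMSO wells lacking glucose-6-phosphate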
Diaph inh CS – diaphorase inhibitors and chemical oxidizers, primary screen, counter-screen for diaphorase-coupled primary assays, biochemical, uHTS, resorufin fluorescence; diaphorase resazurin-to-resorufin fluorescence, NADH, 16 min; bacterial (C. kluyveri) enzyme, not human; inhibition, % at 20 µM; 0.69% of 190,000 active; AID 1217, 2008;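 active means primary screen inhibition at 20 µM above a set limit, cut at about 50% in these data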;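 further: plate controls were DMSO with full reaction for no effect and wells lacking NADH for full effect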
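Assay system: diaphorase enzyme from Clostridium kluyveri; Input: enzyme working solution with 0.14 U/mL diaphorase; Timing: 16 min at room temperature; Technique: resorufin fluorescence, excitation 544 nm, emission 590 nm; Benchmarks: positive control minus NADH, DMSO neutral control.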
PfGluPho conf – PfG6PD inhibitors, hit retest, confirmation, biochemical, fluorescence intensity, single concentration. shares compounds with PfGluPho inh. recombinant PfGluPho, NADPH-diaphorase-resazurin fluorescence. inhibition, % at 20 µM. 34% of 2,400 active. AID 504753, 2011;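 active means inhibition of at least 50% at 20 µM in any single replicate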;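 further: 0% = DMSO with substrate and 100% = DMSO lacking glucose-6-phosphate substrate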
Diaph ctr 10uM – diaphorase inhibitors and chemical oxidizers, confirmation, counter-screen for P. falciparum G6PD inhibitor project, biochemical, fluorescence intensity, 10 µM NADPH; shares compounds with PfGluPho inh; diaphorase-coupled resazurin reduction, NADPH 10 uM; inhibition, % at 20 µM; 39% of 820 active; AID 504862, 2011;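 active means average inhibition reaching 50% or more with the compound at 20 µM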;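 further: resorufin red fluorescence formed as diaphorase reduces resazurin using NADPH; 0% = DMSO with enzyme and 100% = DMSO without enzyme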
Diaphorase 30uM – diaphorase inhibitors and chemical oxidizers, confirmation, counter-screen for P. falciparum G6PD inhibitor project, biochemical, fluorescence intensity, 30 µM NADPH; shares compounds with PfGluPho inh; Diaphorase/resazurin coupled assay, resorufin fluorescence; inhibition, % at 20 µM; 29% of 820 active;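 active means inhibition averaging 50% or more, tested at 20 µM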;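 further: 0% = DMSO with enzyme and 100% = DMSO wells lacking diaphorase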
Starred values were filed as active, the others as inactive; · = no result given. The list is not random: actives were taken first. Their share in the collection is about 1.2%.

SMILES	HKDC1 inh	Diaphorase act	G6PDH counter	PfGluPho inh	Diaph inh CS	PfGluPho conf	others
C=CCOc1ccc(CNc2ccc3[nH]c(=O)[nH]c3c2)cc1OC	8.7	0.1	9.4	84.9*	94.4*	66.2*	Diaph ctr 10uM=15.2;Diaphorase 30uM=18.7
CC1(OC(=O)C2CCCC2)C(=O)C=C2C=C(c3ccsc3)N(C3CCCC3)C=C2C1=O (stereo unspecified)	23.2	·	·	63.2*	·	38.0
COc1ccccc1S(=O)(=O)N1CCN(S(=O)(=O)c2ccccc2C#N)CC1	1.1	·	·	-16.8	·	·
O=C(O)CCc1ncc(C(F)(F)F)cc1Cl	-3.0	1	-0.4	1.2	2.0	·
Cc1[nH]c2ccccc2c1/C=N/Nc1nncn1N	1.3	1	7.7	69.2*	-3.2	60.0*	Diaph ctr 10uM=35.5;Diaphorase 30uM=23.2
O=C(CSc1nnc(-c2ccc(Cl)cc2)n1-c1ccc(Cl)cc1)N/N=C/c1ccco1	-4.5	0.9	-2.3	5.0	7.6	·
Cc1ccc(Nc2cc(C)nc(N3CCOCC3)n2)cc1	0.5	0.9	-1.7	61.3*	12.1	11.8
CCOC(=O)c1c(C)oc2c1c(CN1CCN(C(=O)OCC)CC1)c(O)c1ccccc12	12.0	0.6	40.4	30.1	35.5	·
O=C(O)Cc1ccc(-n2cccc2)cc1	3.3	1	11.4	-12.2	-1.2	·
O=C(c1ccccc1)C(CN1CCCCC1)c1ccccc1 (stereo unspecified)	8.2	·	·	7.8	·	·
O=c1[nH]c(=O)c2[nH]c(=S)[nH]c2[nH]1	5.3	·	·	65.9*	·	27.9
COc1ccc(Br)cc1C1CC(=O)N2CN(C)CSC2=C1C#N (stereo unspecified)	16.1	0.6	20.0	65.2*	42.9	25.4
Cc1ccc(-c2csc3n[nH]c(=S)n23)cc1	-0.6	0.7	-0.6	62.6*	31.7	40.3
COc1cc2c(C#N)c(N3CCCC3)nc(N)c2c(N)n1	25.8	·	·	20.5	·	·
CN(C)c1cccc(C(=O)OCCCC(=O)c2ccc(F)cc2)c1	-1.1	·	·	15.7	·	·
CCc1ccc(NC(=O)Nc2cc(C(=O)O)ccc2N2CC3CC(C2)c2cccc(=O)n2C3)cc1 (stereo unspecified)	-1.1	·	·	19.6	·	·
CCCCCC(=O)N/N=C/c1ccc([N+](=O)[O-])o1	7.2	0.7	1.3	10.6	27.3	·
CCCCn1c2nc3ccccc3nc2c2c(=O)n(C(C)CC)cnc21 (stereo unspecified)	5.5	0.7	5.4	-20.4	25.6	·
O=S1(=O)c2ccc(Br)cc2N2CCC[C@@H]2CN1Cc1ccc(Cl)cc1	-1.1	·	·	62.9*	·	7.2
CN(Cc1ccco1)C(=O)Cn1cc(S(=O)(=O)N2CCCC2)c(S(=O)(=O)N2CCCC2)c1	-2.4	·	·	-3.4	·	·
CNC(=O)/C(C#N)=C/c1c(N2CCCCCC2)nc2ccccn2c1=O	-2.7	·	·	14.5	·	·
CC(C)c1ccc(NC(=O)c2ccc(Br)o2)cc1	1.8	0.9	1.6	80.9*	8.3	30.6
CN1/C(=C\C(=O)c2cccs2)Sc2ccccc21	-1.1	0.9	10.2	104.6*	12.3	62.4*	Diaph ctr 10uM=41.4;Diaphorase 30uM=35.2
Cc1ccc(-c2c(C(=O)N/N=C/c3ccoc3)nnn2-c2nonc2N)cc1	-1.8	·	·	28.1	·	·
